Laboratory results: publication PMC3638295 (International Journal of Medical Sciences, 2013)
No end group written: not given here.

Tests used:
[1] = tested on: LLC-MK2 cells; test: Cytotoxicity, MTS cell viability assay; format: cell-based, Rhesus Monkey; conditions: 1 to 500 µM peptide, 24, 48 and 72 hours, triplicate
[2] = tested on: DENV-2; test: Plaque formation assay; format: cell-based, DENV-2 (strain New Guinea C); conditions: dose-response curve
In short: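 LLC-MK2 monkey kidney cells (passage <50; DMEM + 10% FBS, 37°C, 5% CO2) were seeded at 3×10^5 cells/well and exposed to a mixture of about 200 PFU DENV-2 New Guinea C (grown in C6/36 cells) and peptide. Plaques per well were counted and normalized to untreated controls as percent inhibition. Run in triplicate.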

Row | Sequence | Toxicity compared to untreated control [1] | maximum inhibition activity against DENV-2 ([2]; at 500 µM, mean ± SD, triplicate) | IC50 ([2]; read-out: IC50 against DENV-2, LLC-MK2 cells) [µM]
1 | IGVRPGKLDL [DET3] | highest toxic effect compared to other peptides |  | 
2 | AGVKDGKLDF [DET4] |  | 84.6% ± 5.6 | 35
